Here are results for 29 compounds from ChEMBL document CHEMBL4308921, “Structure-Activity Relationships of Central Nervous System Penetration by Fatty Acid Amide Hydrolase (FAAH)-Targeted Thyromimetic Prodrugs” (ACS Med Chem Lett, 2019).

What is called Kp is the ratio of the level in a tissue or fluid to that in plasma or blood.

A short description of series [1]: Brain to serum permeability coefficient, Kp of the compound in C57BL/6 mouse assessed as sobetirome level at 3.05 umol/kg, ip after 1 hr by LC-MS/MS analysis. The series is classed as ADME, organism-based.
Series [2] in a line: Prodrug activation in C57BL/6 mouse serum assessed as FAAH-mediated sobetirome formation at 3.05 umol/kg, ip after 1 hr by LC-MS/MS analysis. The series is classed as organism-based. To be noted: in vivo.
Series [3] has as its target T1, Fatty-acid amide hydrolase 1 (Homo sapiens, UniProt O00519).
T1 sequence (O00519 whole entry): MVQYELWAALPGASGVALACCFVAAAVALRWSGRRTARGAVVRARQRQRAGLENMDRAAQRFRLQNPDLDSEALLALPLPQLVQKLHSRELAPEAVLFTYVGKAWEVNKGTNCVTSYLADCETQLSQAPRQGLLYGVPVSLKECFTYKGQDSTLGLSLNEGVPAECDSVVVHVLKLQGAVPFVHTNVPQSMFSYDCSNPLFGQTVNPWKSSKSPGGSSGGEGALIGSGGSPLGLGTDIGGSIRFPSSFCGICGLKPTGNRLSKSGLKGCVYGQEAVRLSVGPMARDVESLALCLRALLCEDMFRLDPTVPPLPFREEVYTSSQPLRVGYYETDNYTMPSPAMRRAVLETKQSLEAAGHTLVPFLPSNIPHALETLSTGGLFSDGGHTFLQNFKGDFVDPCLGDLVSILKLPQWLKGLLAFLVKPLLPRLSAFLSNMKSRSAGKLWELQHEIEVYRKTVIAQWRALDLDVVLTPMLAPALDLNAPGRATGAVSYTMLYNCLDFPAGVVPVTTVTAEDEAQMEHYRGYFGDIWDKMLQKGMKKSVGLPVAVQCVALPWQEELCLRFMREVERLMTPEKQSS
Kind of series: Prodrug activation in COS7 cells overexpressing human FAAH assessed as FAAH-mediated sobetirome formation by measuring compound hydrolysis rate at 100 uM by LC-MS/MS analysis. The series is classed as cell-based. A digest of the protocol:
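Hydrolysis kinetics were measured in homogenate of COS-7 cells overexpressing human FAAH, with prodrug substrate at 100 µM. Rate is given as nmol mg-1 min-1, mean ± SEM, n = 3.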

Series [4] can be described thus: Prodrug activation in C57BL/6 mouse brain assessed as FAAH-mediated sobetirome formation at 3.05 umol/kg, ip after 1 hr by LC-MS/MS analysis. To be noted: in vivo. In kind it is organism-based.
Series [5] in a line: Brain to serum permeability coefficient, Kp of the compound in C57BL/6 mouse at 3.05 umol/kg, ip after 1 hr by LC-MS/MS analysis. In kind it is ADME, organism-based.
Series [6] in a line: Drug uptake in C57BL/6 mouse brain at 3.05 umol/kg, ip after 1 hr by LC-MS/MS analysis. To be noted: read-out: Drug uptake. In kind it is ADME, organism-based.
Series [7] is described as follows: Drug uptake in C57BL/6 mouse serum at 3.05 umol/kg, ip after 1 hr by LC-MS/MS analysis. To be noted: read-out: Drug uptake. The series is classed as ADME, organism-based.

Each structure is given as a SMILES string.

`Cc1cc(OCC(=O)NCCF)cc(C)c1Cc1ccc(O)c(C(C)C)c1`: in series [1], the partition ratio (Kp) was 1.7. The Drug uptake in series [2] was determined as 64.2 ng/g; in series [4], 107.1 ng/g. Also, in series [3], the Drug metabolism was 3.5 nmol/mg/min.

On to `CCCNC(=O)COc1cc(C)c(Cc2ccc(O)c(C(C)C)c2)c(C)c1`, for which, in series [1], the Kp turned out to be 1.15. The results for the Drug uptake in series [2] and in series [4] were 16.9 ng/g and 20.2 ng/g, respectively. The Drug metabolism in series [3] is given as 2.6 nmol/mg/min.

For the compound `Cc1cc(OCC(=O)NN)cc(C)c1Cc1ccc(O)c(C(C)C)c1`, the Kp in series [1] is recorded as 0.58. Further, the Drug uptake in series [2] stood at 199.5 ng/g; in series [4], 68.2 ng/g. The Drug metabolism in series [3] turned out to be 3.8 nmol/mg/min.

Regarding `CONC(=O)COc1cc(C)c(Cc2ccc(O)c(C(C)C)c2)c(C)c1`, in series [1], the Kp came out at 0.04. Moreover, the figures for the Drug uptake in series [2] and in series [4] were 209.7 ng/g and 8.4 ng/g, respectively. The Drug metabolism in series [3] worked out at 4.1 nmol/mg/min.

Consider `Cc1cc(OCC(=O)NCCS(=O)(=O)[O-])cc(C)c1Cc1ccc(O)c(C(C)C)c1.[Na+]`, for which the Kp in series [1] came out at 0.18. Further, the Drug uptake in series [2] is recorded as 45.7 ng/g; in series [4], 7.1 ng/g. Moreover, the Drug metabolism in series [3] is recorded as 8.9 nmol/mg/min.

With `Cc1cc(OCC(=O)NCC(C)O)cc(C)c1Cc1ccc(O)c(C(C)C)c1` (stereo not given), the Kp in series [1] turned out to be 0.72. Moreover, the Drug uptake in series [2] is listed as 55.7 ng/g; in series [4], 38.7 ng/g. Moreover, the Drug metabolism in series [3] came out at 3.6 nmol/mg/min.

Take `C=CCNC(=O)COc1cc(C)c(Cc2ccc(O)c(C(C)C)c2)c(C)c1`: in series [1], the Kp is on record as 1.23. Besides, the Drug uptake in series [2] is on record as 25.4 ng/g; in series [4], 33.4 ng/g. Moreover, the Drug metabolism in series [3] was found to be 3.6 nmol/mg/min.

`Cc1cc(OCC(=O)NCC(F)F)cc(C)c1Cc1ccc(O)c(C(C)C)c1`: in series [1], the concentration ratio (Kp) stood at 1.04. In addition, the values for the Drug uptake in series [2] and in series [4] were 128.8 ng/g and 125.4 ng/g, respectively. Moreover, the Drug metabolism in series [3] is reported as 3.4 nmol/mg/min.

Turning to `Cc1cc(OCC(=O)NO)cc(C)c1Cc1ccc(O)c(C(C)C)c1`, the Kp in series [1] is 0.03. Moreover, the values for the Drug uptake in series [2] and in series [4] were 127.7 ng/g and 2.8 ng/g, respectively. The Drug metabolism in series [3] amounted to 4.9 nmol/mg/min.

With `C#CCNC(=O)COc1cc(C)c(Cc2ccc(O)c(C(C)C)c2)c(C)c1`, the Kp in series [1] was found to be 0.99. Besides, the Drug uptake was 59.4 ng/g in series [2] and 59.5 ng/g in series [4]. In addition, the Drug metabolism in series [3] is on record as 3.2 nmol/mg/min.

In the case of `Cc1cc(OCC(=O)NCCNS(C)(=O)=O)cc(C)c1Cc1ccc(O)c(C(C)C)c1`, the Kp in series [1] came to 0.06. For the same compound, the Drug uptake in series [2] is recorded as 26.2 ng/g; in series [4], 1.6 ng/g. For the same compound, the Drug metabolism in series [3] was 2.4 nmol/mg/min.

With `Cc1cc(OCC(=O)Nc2cccc(F)c2)cc(C)c1Cc1ccc(O)c(C(C)C)c1`, the concentration ratio (Kp) in series [1] is recorded as 0.04. The figures for the Drug uptake in series [2] and in series [4] were 383.8 ng/g and 15.4 ng/g, respectively. For the same compound, the Drug metabolism in series [3] worked out at 2.1 nmol/mg/min.

In the case of `Cc1cc(OCC(=O)NC2CC2)cc(C)c1Cc1ccc(O)c(C(C)C)c1`, the Kp in series [1] came to 2.49. For the same compound, the Drug uptake in series [2] came to 23.8 ng/g; in series [4] it was 58 ng/g. The Drug metabolism in series [3] was 3.2 nmol/mg/min.

`Cc1cc(OCC(=O)NCCO)cc(C)c1Cc1ccc(O)c(C(C)C)c1`: the Kp in series [1] came to 0.37. Besides, the Drug uptake in series [2] turned out to be 66.8 ng/g; in series [4], 25.5 ng/g. The Drug metabolism in series [3] turned out to be 4.8 nmol/mg/min.

Take `Cc1cc(OCC(=O)NCCc2ccc(O)c(O)c2)cc(C)c1Cc1ccc(O)c(C(C)C)c1`: the Kp in series [1] worked out at 0.94. Further, the Drug uptake is 4.9 ng/g in series [2] and 7.4 ng/g in series [4]. Besides, in series [3], the Drug metabolism amounted to 0.8 nmol/mg/min.

On to `CCNC(=O)COc1cc(C)c(Cc2ccc(O)c(C(C)C)c2)c(C)c1`, for which, in series [1], the Kp is reported as 2.74. Further, the Drug uptake in series [2] came out at 21.5 ng/g; in series [4] it was 58.2 ng/g. In addition, in series [3], the Drug metabolism is listed as 3.4 nmol/mg/min.

Turning to `Cc1cc(OCC(=O)NCC#N)cc(C)c1Cc1ccc(O)c(C(C)C)c1`, in series [1], the Kp worked out at 0.57. In addition, the Drug uptake in series [2] was 107.7 ng/g; in series [4] it was 59.9 ng/g. Also, the Drug metabolism in series [3] was 5 nmol/mg/min.

On to `Cc1cc(OCC(N)=O)cc(C)c1Cc1ccc(O)c(C(C)C)c1`, for which, in series [1], the Kp is given as 1.17. Moreover, the Drug uptake in series [2] came out at 79.5 ng/g; in series [4] it was 93.9 ng/g. Further, the Drug metabolism in series [3] is reported as 4.7 nmol/mg/min.

On to `Cc1cc(OCC(=O)NCCN)cc(C)c1Cc1ccc(O)c(C(C)C)c1`, for which, in series [1], the Kp is given as 0.07. Further, the results for the Drug uptake in series [2] and in series [4] were 6.9 ng/g and 0.8 ng/g, respectively. Besides, the Drug metabolism in series [3] amounted to 5.6 nmol/mg/min.

`Cc1cc(OCC(=O)NCc2ccccc2)cc(C)c1Cc1ccc(O)c(C(C)C)c1`: in series [1], the Kp is 0.95. The Drug uptake in series [2] is 15.2 ng/g; in series [4], 15.7 ng/g. The Drug metabolism in series [3] was 1.7 nmol/mg/min.

For `Cc1cc(OCC(=O)NCCc2ccccc2)cc(C)c1Cc1ccc(O)c(C(C)C)c1`, in series [1], the Kp stood at 1.31. Further, the figures for the Drug uptake in series [2] and in series [4] were 8.6 ng/g and 11.3 ng/g, respectively. In addition, the Drug metabolism in series [3] is on record as 1 nmol/mg/min.

Regarding `Cc1cc(OCC(=O)O)cc(C)c1Cc1ccc(O)c(C(C)C)c1` [SOBETIROME], the Kp at 1 h in series [5] was determined as 0.03. The concentration at 1 h in series [6] came to 3.6 ng/g; in series [7] it was 319 ng/g.

For `Cc1cc(OCC(=O)N(C)C)cc(C)c1Cc1ccc(O)c(C(C)C)c1`, the Kp in series [1] is listed as 3.17. For the same compound, the Drug uptake in series [2] came out at 10.4 ng/g; in series [4], 32.2 ng/g. Further, in series [3], the Drug metabolism is listed as 4.3 nmol/mg/min.

In the case of `Cc1cc(OCC(=O)NCC(F)(F)F)cc(C)c1Cc1ccc(O)c(C(C)C)c1`, in series [1], the Kp was 0.76. The Drug uptake was 80.2 ng/g in series [2] and 59.4 ng/g in series [4]. For the same compound, the Drug metabolism in series [3] stood at 4.8 nmol/mg/min.

Consider `Cc1cc(OCC(=O)NC(CO)CO)cc(C)c1Cc1ccc(O)c(C(C)C)c1`, for which the concentration ratio (Kp) in series [1] is 0.03. The Drug uptake is given as 98 ng/g in series [2] and 2.6 ng/g in series [4]. Moreover, in series [3], the Drug metabolism is reported as 3.7 nmol/mg/min.

Regarding `Cc1cc(OCC(=O)NC2COC2)cc(C)c1Cc1ccc(O)c(C(C)C)c1`, the Kp in series [1] is 0.75. In addition, the Drug uptake stood at 110.6 ng/g in series [2] and 79.2 ng/g in series [4]. Further, the Drug metabolism in series [3] turned out to be 3.7 nmol/mg/min.

Consider `Cc1cc(OCC(=O)NC(C)CO)cc(C)c1Cc1ccc(O)c(C(C)C)c1` (stereo not given), for which, in series [1], the Kp was 0.69. Besides, the Drug uptake is given as 33.7 ng/g in series [2] and 22.3 ng/g in series [4]. Moreover, in series [3], the Drug metabolism was found to be 4.5 nmol/mg/min.

Turning to `Cc1cc(OCC(=O)Nc2cccc(O)c2)cc(C)c1Cc1ccc(O)c(C(C)C)c1`, the Kp in series [1] is 0.04. The Drug uptake came out at 325.7 ng/g in series [2] and 12.8 ng/g in series [4]. In series [3], the Drug metabolism is listed as 10.1 nmol/mg/min.

For `Cc1cc(OCC(=O)Nc2ccccc2O)cc(C)c1Cc1ccc(O)c(C(C)C)c1`, the Kp in series [1] is reported as 0.04. In addition, the Drug uptake is 174.7 ng/g in series [2] and 7.4 ng/g in series [4]. In series [3], the Drug metabolism worked out at 1.4 nmol/mg/min.
